Laboratory results reported in ChEMBL document CHEMBL1126828, “Structure-activity relationships of trans-3,4-dimethyl-4-(3-hydroxyphenyl)piperidine antagonists for mu- and kappa-opioid receptors” (J Med Chem, 1993).

Tests used:
[1] = target: Kappa-type opioid receptor (Mus musculus) (UniProt P33534); experiment: Antagonism of opioid analgesia using a mouse writhing model to block U-50,488 ([…]) induced kappa-opioid receptor subcutaneously; type: functional, organism-based
[2] = target: Kappa-type opioid receptor (Rattus norvegicus) (UniProt P34975); experiment: Tested for the antagonism of kappa opioid receptor diuresis at a dose of 0.08 mg/kg subcutaneously; type: functional, organism-based; parameters: dose 0.08 mg/kg
Outline: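 Male Long-Evans hooded rats (350-500 g), bremazocine HCl 0.08 mg/kg sc to induce diuresis, test antagonist sc at once on opposite side; metabolism cages, urine volume at 2 and 5 h. Three rats per dose, doses varied 2-fold; AD50 = dose halving 5-h urination.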

[3] = target: Mu-type opioid receptor (Mus musculus) (UniProt P42866); experiment: Antagonism of opioid analgesia using a mouse writhing model to block morphine ([…]) induced mu-opioid receptor (subcutaneously dosed); type: functional, organism-based
[4] = target: T1, Mu-type opioid receptor (Rattus norvegicus, UniProt P33535); experiment: Binding affinity towards mu opioid receptor by displacement of [3H]NAL from rat brain homogenates; type: tissue-based
[5] = target: T2, Kappa-type opioid receptor (Cavia porcellus, UniProt P41144); experiment: Binding affinity towards kappa-opioid receptor by displacement of [3H]-EKC at from guinea pig cortical tissue
[6] = target: T1, Mu-type opioid receptor; experiment: Binding affinity towards mu-opioid receptor by displacement of [3H]NAL at 10 nM from rat brain homogenates; type: tissue-based
[7] = target: T1, Mu-type opioid receptor; experiment: Binding affinity towards mu-opioid receptor by displacement of [3H]NAL at 100 nM from rat brain homogenates; type: tissue-based
[8] = target: T2, Kappa-type opioid receptor; experiment: Binding affinity towards kappa-opioid receptor by displacement of [3H]EKC from guinea pig cortical tissue
Outline: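 Guinea pig cortical washed crude synaptosomal membranes (stored -125 °C) in modified Krebs-HEPES pH 7.4; 1.0 nM [3H]ethylketocyclazocine, 100 nM fentanyl and 100 nM D-Ala2-D-Leu5-enkephalin to block mu/delta sites; 37 °C, 45 min. Nonspecific: 1000 nM unlabeled EKC. GF-C filtration, ice-cold washes, scintillation counting. Ki from at least six concentrations in triplicate, by regression.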

T2 sequence (P41144 whole entry): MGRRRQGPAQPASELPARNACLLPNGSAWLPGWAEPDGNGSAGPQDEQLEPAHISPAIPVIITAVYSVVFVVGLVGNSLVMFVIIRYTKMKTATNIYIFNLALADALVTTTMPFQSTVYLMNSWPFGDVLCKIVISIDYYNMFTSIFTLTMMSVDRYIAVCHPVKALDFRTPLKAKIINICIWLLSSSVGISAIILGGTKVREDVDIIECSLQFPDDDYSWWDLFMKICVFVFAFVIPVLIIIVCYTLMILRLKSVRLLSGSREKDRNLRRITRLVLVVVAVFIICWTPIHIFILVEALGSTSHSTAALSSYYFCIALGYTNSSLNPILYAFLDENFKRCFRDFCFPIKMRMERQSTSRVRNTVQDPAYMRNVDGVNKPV
Sequence of Kappa-type opioid receptor (Rattus norvegicus) (P34975 whole entry): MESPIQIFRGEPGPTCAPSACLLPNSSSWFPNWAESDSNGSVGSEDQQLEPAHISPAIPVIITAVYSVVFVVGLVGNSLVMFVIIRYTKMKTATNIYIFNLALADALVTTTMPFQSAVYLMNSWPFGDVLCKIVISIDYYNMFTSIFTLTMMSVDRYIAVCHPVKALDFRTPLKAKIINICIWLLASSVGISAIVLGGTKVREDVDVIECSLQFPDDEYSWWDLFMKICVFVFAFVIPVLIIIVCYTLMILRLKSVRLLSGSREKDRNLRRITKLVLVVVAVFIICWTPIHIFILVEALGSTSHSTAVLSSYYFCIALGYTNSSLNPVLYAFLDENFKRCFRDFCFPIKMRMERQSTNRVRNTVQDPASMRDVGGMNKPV
Sequence of Kappa-type opioid receptor (Mus musculus) (P33534 whole entry): as the sequence (P34975 whole entry) above, with E11D, A17S, P51S, V308A counted along it
Sequence of Mu-type opioid receptor (Mus musculus) (P42866 whole entry): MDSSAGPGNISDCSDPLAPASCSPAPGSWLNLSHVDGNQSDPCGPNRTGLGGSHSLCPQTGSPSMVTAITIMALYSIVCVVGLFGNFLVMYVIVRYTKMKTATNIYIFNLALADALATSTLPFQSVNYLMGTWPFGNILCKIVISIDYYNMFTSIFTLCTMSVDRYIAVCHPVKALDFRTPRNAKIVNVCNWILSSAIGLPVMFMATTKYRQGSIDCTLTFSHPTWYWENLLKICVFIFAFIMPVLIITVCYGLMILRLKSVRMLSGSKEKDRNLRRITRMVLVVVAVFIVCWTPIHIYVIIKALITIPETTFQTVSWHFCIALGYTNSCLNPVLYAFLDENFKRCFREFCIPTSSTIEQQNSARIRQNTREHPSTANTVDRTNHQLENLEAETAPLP
T1 sequence (P33535 whole entry): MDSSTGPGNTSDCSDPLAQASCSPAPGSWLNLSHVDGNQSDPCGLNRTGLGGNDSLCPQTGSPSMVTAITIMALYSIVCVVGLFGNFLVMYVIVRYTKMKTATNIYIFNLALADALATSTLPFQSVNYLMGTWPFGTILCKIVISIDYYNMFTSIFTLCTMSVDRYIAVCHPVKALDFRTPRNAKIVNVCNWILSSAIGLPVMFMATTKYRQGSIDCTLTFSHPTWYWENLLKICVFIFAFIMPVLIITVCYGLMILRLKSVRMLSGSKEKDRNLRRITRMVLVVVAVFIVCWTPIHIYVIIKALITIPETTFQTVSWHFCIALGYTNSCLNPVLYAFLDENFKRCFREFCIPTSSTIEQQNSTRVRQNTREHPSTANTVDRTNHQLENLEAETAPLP

SMILES	AD50 [1] [mg/kg]	AD50 [2] [mg/kg]	AD50 [3] [mg/kg]	Ki [4] [nM]	Ki [5] [nM]	Ki [6] [nM]	Ki [7] [nM]	Ki [8] [nM]
C[C@H]1CN(CCCCc2ccccc2)CC[C@@]1(C)c1cccc(O)c1	> 1.25	4.1	0.28	2				
C[C@H]1CN(CCc2cccs2)CC[C@@]1(C)c1cccc(O)c1	0.25	3.8	0.25	5.3				
C[C@H]1CN(CCCc2ccccc2)CC[C@@]1(C)c1cccc(O)c1		1.1	2.4	0.69	15			
C[C@H]1CN(CC(O)Cc2ccccc2)CC[C@@]1(C)c1cccc(O)c1 (stereo not given in full)	0.85	3.7	0.27			88	100	
C[C@H]1CN(CCC(O)c2cccs2)CC[C@@]1(C)c1cccc(O)c1 (stereo not given in full)	0.14	1.4	0.07	0.5	11.7			
C[C@@H]1CN(CCCc2cccs2)CC[C@]1(C)c1cccc(O)c1				1.8	13			
Cc1ccccc1CCN1CC[C@@](C)(c2cccc(O)c2)[C@@H](C)C1	0.33	0.5	0.19			90	100	7.5
Cc1cccc(CCCN2CC[C@@](C)(c3cccc(O)c3)[C@@H](C)C2)c1	> 0.32	10	> 1.25	2.8				
C[C@H]1CN(CCOc2ccccc2)CC[C@@]1(C)c1cccc(O)c1	> 40	3	0.14	1.3	57			
C[C@H]1CN(CCCc2ccsc2)CC[C@@]1(C)c1cccc(O)c1					10	0.26		
C=CCN1CC[C@@](C)(c2cccc(O)c2)[C@@H](C)C1	> 10		1.3	16	313			
C[C@H]1CN(CCC(=O)c2ccccc2)CC[C@@]1(C)c1cccc(O)c1 (stereo in doubt; 6) [listing 1 of 2 here]				5.4	208			
C[C@@H]1CN(CCC(=O)c2ccccc2)CC[C@]1(C)c1cccc(O)c1				12	318			
C[C@H]1CN(CCc2cccc3ccccc23)CC[C@@]1(C)c1cccc(O)c1	0.51	> 5	0.08			1.1		
C[C@H]1CN(CCc2cccc(Cl)c2)CC[C@@]1(C)c1cccc(O)c1	0.38	3.6	0.44	0.3				
C[C@H]1CN(CCCc2cccs2)CC[C@@]1(C)c1cccc(O)c1 (stereo in doubt; 41)	0.3							
C[C@H]1CN(CCCc2ccco2)CC[C@@]1(C)c1cccc(O)c1	0.26		0.08	1.4	14			
Cc1cccc(CCN2CC[C@@](C)(c3cccc(O)c3)[C@@H](C)C2)c1	0.95	5.7	0.27			83	100	
C[C@H]1CN(CCc2ccccc2Cl)CC[C@@]1(C)c1cccc(O)c1	0.51	3.4	0.31	3.5				
CC(CCCN1CC[C@@](C)(c2cccc(O)c2)[C@@H](C)C1)c1ccccc1 (stereo not given in full)	0.91	8.4	0.25			63	100	
CCCCCCCN1CC[C@@](C)(c2cccc(O)c2)[C@@H](C)C1				0.62				
C[C@H]1CN(CCCc2cccc(Cl)c2)CC[C@@]1(C)c1cccc(O)c1	> 1.25	11	0.76			89	100	
Cc1ccccc1CCCN1CC[C@@](C)(c2cccc(O)c2)[C@@H](C)C1	0.09	1.4	0.05	0.62	8.9			
C[C@H]1CN(CCC(=O)c2ccccc2)CC[C@@]1(C)c1cccc(O)c1 (stereo in doubt; 6) [listing 2 of 2 here]	4.5	3.2	0.14					
